proCasp7 act: activates human procaspase-7, counter-screen for procaspase-3 activators; P55210; recombinant procaspase-7, Ac-DEVD-pNA absorbance 405 nm; D23A/D198A/D206A triple mutant, cannot self-cleave; scale: DMSO 0, 5 µM enzyme 100; activation, % at 8.5 µM; actives 0.093% (n = 330,000);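 active = percent activation above the screen-wide mean plus 3 SD, cut at about 25% in these data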
Target sequence (P55210 whole entry D23A/D198A/D206A): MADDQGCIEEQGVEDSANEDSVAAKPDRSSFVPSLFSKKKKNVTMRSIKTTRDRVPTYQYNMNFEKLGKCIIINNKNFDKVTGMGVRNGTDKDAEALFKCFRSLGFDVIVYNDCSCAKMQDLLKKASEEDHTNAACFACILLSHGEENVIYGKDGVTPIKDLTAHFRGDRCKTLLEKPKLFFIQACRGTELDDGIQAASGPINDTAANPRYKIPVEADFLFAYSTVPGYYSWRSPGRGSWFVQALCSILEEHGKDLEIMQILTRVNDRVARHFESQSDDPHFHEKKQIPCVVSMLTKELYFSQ
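buffer or medium = Zinc-free HEPES/NaCl buffer, pH 7.4 | material = Procaspase-7 triple mutant (PC-7 D3A) | input = 2 µM procaspase-7 mutant as dispensed | signal = Epi-absorbance of released pNA at 405 nm, two timepoints | timing = 1 h preincubation, 2 h reaction | replicates = singlicate compound testing | evaluation = % activation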
MPTP inh: inhibitors of mitochondrial permeability transition pore | actives 1.4% (n = 360,000) | inhibition, % at 10 µM | isolated mouse mitochondria, Ca2+ swelling absorbance, 30 min | AID 602449;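 active = inhibition of 50% or more, scaled per plate between neutral and stimulator controls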;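 note: 0% = DMSO wells given calcium and 100% = 1 mM EGTA wells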
NR3A LBD binder: NR3A (human) ligand-binding domain modulation; actives 2.5% (n = 340,000); Tm shift relative to glycine control, % at 25 µM; NR3A LBD differential scanning fluorimetry, Tm shift; 0% = protein alone, 100% = glycine-bound protein;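 active = melting temperature shift of at least 10% of the positive control shift, at one fixed dose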
aDG glyco act: increases alpha dystroglycan glycosylation; Pro5-aDG cells, alpha-DG glycosylation AlphaScreen (IIH6); 0% Pro5, 100% B10-LARGE cell signal; activation, % at 10 µM; actives 0.22% (n = 360,000); AID 624168;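 active = activation of at least 8% versus controls, or a plate z-score of at least 8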;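 note: Pro5 are CHO cells carrying HIG-tagged alpha-DG that lacks glycosylation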
proCasp3 act: activates human procaspase-3; P42574; recombinant procaspase-3 D3A, Ac-DEVD-pNA absorbance 405 nm; activation, % at 8.5 µM; actives 0.11% (n = 330,000);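 active = activation above the mean of all tested compounds plus 3 SD, cut at about 21% in these data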;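 note: 0% = DMSO alone and 100% = DMSO wells spiked with extra 5 µM PC-3 D3A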
Target sequence (P42574 whole entry D9A/D28A/D175A): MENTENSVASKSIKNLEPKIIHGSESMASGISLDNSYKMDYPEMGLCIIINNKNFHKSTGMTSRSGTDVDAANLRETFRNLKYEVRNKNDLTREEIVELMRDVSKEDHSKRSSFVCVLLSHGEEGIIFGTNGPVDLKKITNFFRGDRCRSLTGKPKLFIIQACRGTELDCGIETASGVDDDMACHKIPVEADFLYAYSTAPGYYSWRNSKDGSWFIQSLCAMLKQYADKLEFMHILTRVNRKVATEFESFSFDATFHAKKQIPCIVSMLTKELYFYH
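Test system: Procaspase-3 D3A mutant; medium: Zinc-free HEPES/NaCl buffer with 0.01% Triton X-100 at pH 7.4; reagent: DEVD-pNA substrate; doses: one concentration, 8.5 µM nominal, 0.8% DMSO; times: 1 h preincubation plus 2 h reaction at 25 °C; signal: Epi-absorbance at 405 nm of released p-nitroaniline, 0 and 120 min; replicates: singlicate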
MPTP counter: membrane potential counter-screen of mitochondrial pore inhibitors. shares compounds with MPTP inh. isolated mitochondria, Rhodamine 123 fluorescence. inhibition, % at 10 µM. actives 78% (n = 5,000); in the data active = inhibition above about 22%;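 note: 0% = DMSO vehicle and 100% = positive control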
MPTP abs DR: dose response confirmation of mitochondrial permeability transition pore inhibitors; shares compounds with MPTP inh; IC50, µM; actives 58% (n = 780); isolated mitochondria swelling, absorbance; in the data active = IC50 below about 20 µM
MPTP cs DR: active in counter-screen for permeability transition pore inhibitors. shares compounds with MPTP inh. isolated mitochondria counterscreen, fluorescence read-out. IC50, µM. actives 49% (n = 780). AID 651564; in the data active = IC50 below about 80 µM
Starred values were filed as active, the others as inactive; x = no result shown. In the library only some 3.7% were active in any assay of this set; here they are far more common.

SMILES	proCasp7 act	MPTP inh	NR3A LBD binder	aDG glyco act	proCasp3 act	MPTP counter	others
O=C(Nc1ccc(Cl)cc1)NN1CCCCCC1	x	1	1	0	x	x
O=C(Nc1ccc2snnc2c1)Nc1cccc2ccccc12	-1	106*	38*	1	3	69*
Cn1nc(C(=O)Nc2cccc(Cl)c2)cc1C(=O)Nc1cccc(Cl)c1	-2	57*	1	0	5	84*
Cc1ccc(NC(=O)CSc2ccccc2NC(=O)c2ccccc2Cl)cc1Cl	4	90*	11*	0	9	87*
CCCc1cc2c(cc1N(C)S(=O)(=O)c1ccccc1)OCO2	x	1	0	0	x	x
Cc1ccc(NC(=O)COc2ccccc2C(=O)NCc2ccccc2)cc1	4	1	-8	0	-3	x
Cc1ccc(O)c(/C=N/NC(=O)c2[nH]ncc2Br)c1	-40	0	-16	0	-29	x
CN(C)CCCN(C(=O)c1cc2cc([N+](=O)[O-])ccc2s1)c1nc2cc3c(cc2s1)OCCO3	-1	83*	-5	0	-5	-30
Cc1cc(C(=O)CSc2nnc(-c3cccs3)o2)c(C)n1-c1ccccc1	2	52*	-3	0	3	45*
COCCn1c(C)cc(/C=C(\C#N)C(=O)OCC(=O)N(C)c2c(N)n(Cc3ccccc3)c(=O)[nH]c2=O)c1C	-10	-2	-2	0	0	x
CCOC(=O)c1sc(NC(=O)CSc2n[nH]c(-c3ccncc3)n2)c(C#N)c1C	13	77*	-4	0	-12	80*
O=C(CC1C(=O)NCCN1Cc1cccc(C(F)(F)F)c1)NCCc1cnccn1 (configuration not stated)	1	1	2	0	2	x
O=C(Nc1ccc2ccccc2c1)c1cnccn1	-7	-1	-12	0	-5	x
CCC(C(=O)OCC(=O)Nc1cc(Cl)cc(Cl)c1)c1ccccc1 (configuration not stated)	-8	82*	12*	1	1	90*
Cn1cc(Br)c(C(=O)Nc2sc3c(c2C#N)CCC3)n1	7	6	0	0	-6	x
CCCCCCCCCCCCCCCC(O)C(N)CO (configuration not stated)	0	80*	-7	0	2	-7
CN(C)CCNC(=O)Nc1ccc(Cl)c(Cl)c1	-6	71*	-2	0	-1	94*
Clc1ccc(/C=C/c2nc3ccccc3[nH]2)cc1	11	80*	13*	0	7	85*
CC(C)N1CCC2(CC1)N=C(c1ccc3c(c1)OCO3)CC(c1cc(Cl)ccc1O)N2 (configuration not stated)	-9	69*	-2	0	-19	-6
Cc1ccc(S(=O)(=O)c2nnn3c2nc(Nc2cccc(C)c2)c2ccccc23)cc1	-1	65*	9	0	-5	25*
O=C(COc1ccc(Cl)cc1)Nc1ccc(Cc2ccncc2)cc1	-6	75*	-1	0	-1	72*
COc1cccc2c(=O)cc(C)n(CC(=O)Nc3ccc(Br)cc3)c12	11	70*	-16	1	4	33*
CCc1nnc(NC(=O)CN2C(=O)N(C)C3(CCCCC3)C2=O)s1	-8	-1	-1	0	0	x
Cc1ccc(CN2CCC[C@]3(N[C@H](c4ccc(C(F)(F)F)cc4)[C@@H]4C(=O)N(Cc5ccccc5)C(=O)[C@@H]43)C2=O)cc1	x	-1	x	0	x	x
C=CCNC(=O)/C(C#N)=C\c1cc(Cl)c(O)c(OCC)c1	7	1	-11	0	-3	x
SMILES	proCasp7 act	MPTP inh	NR3A LBD binder	aDG glyco act	proCasp3 act	MPTP counter	others
Cc1noc(NS(=O)(=O)c2ccc(NC(=O)Nc3ccc(Cl)c(Cl)c3)cc2)c1C	-5	84*	36*	0	-12	75*
CCOc1ccc(C2C=C(c3ccc(C)cc3)Nc3nnnn32)cc1 (configuration not stated)	4	73*	3	0	3	26*
CCOC(=O)C1(C)CCCN1C(=O)c1snnc1C (configuration not stated)	x	-2	x	0	x	x
O=C1CSc2ccc(C(=O)Nc3cccc(S(=O)(=O)Nc4ccc(Br)cc4)c3)cc2N1	-13	89*	28*	0	-6	71*
O=C(CN1C(=O)S/C(=C\c2ccccc2)C1=O)NNC(=O)c1ccccc1O	-2	-4	-7	0	0	x
COc1ccccc1NS(=O)(=O)c1cc(NC(=S)Nc2cc(C)cc(C)c2)ccc1Cl	2	97*	20*	0	2	94*
Cn1nc(C(F)(F)F)c2cc(C(=O)Nc3ccc(C(F)(F)F)cc3)sc21	1	91*	15*	0	0	75*
CN(CCc1ccccc1)C(=O)c1cccc(NC(=O)Cc2cccc(NC(=O)C3CCCN(C(=O)c4ccccc4)C3)c2)c1 (configuration not stated)	x	0	2	0	x	x
CC1=C(C(=O)N2CCOCC2)CC(CC(=O)NC2CC2)C(=O)N1CCC1=CCCCC1 (configuration not stated)	x	0	x	0	x	x
CCCCCc1c2c(cc(O)c1C(=O)O)OC(=O)c1cc(C(=O)CCCC)c(OC)cc1O2	2	95*	-6	0	2	57*
COCCNC(=O)C1(C)CCCN(Cc2cccc(OC(=O)c3ccccc3)c2)C1 (configuration not stated)	x	0	x	0	x	x
CN(CCCn1ccc(NC(=O)OCc2ccccc2)nc1=O)CCc1ccccn1	x	-1	x	0	x	x
N#C/C(=C\c1ccc(Sc2ccccc2)o1)c1nc2ccccc2[nH]1	-41	94*	9	3	-8	68*
CCCC(=O)N1CCCC1(C)C(=O)N(C)Cc1cccc2ccccc12 (configuration not stated)	x	-1	x	0	x	x
C#CCN(C[C@H]1[C@H](OC(=O)NCc2ccccc2F)[C@H](OC(=O)NCc2ccccc2F)C[C@@H](C(=O)OC)[C@H]1C(=O)OC)S(=O)(=O)c1ccc(C)cc1	x	1	x	0	x	x
COc1ccccc1CNC(=O)Cc1csc(NC(=O)Nc2ccccc2OC)n1	9	-3	-9	0	11	x
CCC(Oc1ccccc1)C(=O)N1CCN(S(=O)(=O)c2ccccc2)CC1 (configuration not stated)	-2	0	0	-1	4	x
COc1cc2c(cc1[N+](=O)[O-])-c1ccc([N+](=O)[O-])cc1C2=NO	x	15	x	0	x	x
Cc1ccc(NC(=O)COC(=O)C2=COCCO2)c([N+](=O)[O-])c1	1	-2	0	0	5	x
Cc1cc(N=Nc2ccccc2C(=O)O)c(C)c(C)c1O	-3	56*	-1	0	-13	36*
